Most compounds without a hit are left out; they make up all but 1.7% or so of the library.
SUMO1-SIM PPI: SUMO1-SIM interaction modulation; 0.33% of 360,000 active; inhibition, % at 20 µM; AID 602429; SUMO1 binding to a labelled peptide, TR-FRET, 1 h; in the data active = inhibition above about 37%
LMPTP inh: blocks human LMPTP phosphatase | P24666 | recombinant LMPTP-A, OMFP fluorogenic substrate, fluorescence intensity | inhibition, % at 20 µM | 0.22% of 360,000 active | AID 651560;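 active = compounds that cut the enzyme signal by at least half of the control window in the single-dose screen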;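 also: plate controls were DMSO wells with enzyme plus substrate for no effect and substrate without enzyme for full effect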
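Assay system: LMPTP-A enzyme. Input: 0.625 nM LMPTP-A final. Probe or stimulus: 400 µM OMFP. Compound dosing: single 20 µM dose. Schedule: 50 min dark incubation at room temperature. Detection: fluorescence intensity of OMFP turnover product. Read-out: percent inhibition versus substrate-only and uninhibited controls. Benchmarks: no-enzyme low control, uninhibited high control.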
Scp-1 inhibitor: blocks human Scp-1 phosphatase activity; Recombinant Scp1, phosphopeptide, malachite green phosphate absorbance; inhibition, % at 20 µM; 0.88% of 340,000 active;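 active = inhibition above about 50% at 20 µM, limit read from the data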;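 also: plate controls were DMSO wells with enzyme for no effect and wells lacking enzyme for full effect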
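Assay system: SCP-1 catalytic fragment, aa 76-261 | Buffer or medium: Tris acetate buffer pH 5.5 with MgCl2 and Tween-20 | Compound: One concentration, 20 µM, with 1.0% DMSO | Also added: Phospho 17-mer peptide substrate | Signal: Absorbance at 630 nm | Incubation: 45 min enzyme reaction at room temperature | Measure: % inhibition of SCP-1 phosphate liberation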
STEP inh: blocks human striatal-enriched tyrosine phosphatase; recombinant STEP, OMFP fluorogenic substrate, fluorescence; AID 588621; P54829; 0.25% of 360,000 active; inhibition, % at 20 µM;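 active = inhibition at 20 µM, scaled per plate between control wells, above about 37%, limit read from the data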;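 also: 0% = DMSO with enzyme and substrate and 100% = substrate only without enzyme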
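Material: STEP (striatal-enriched tyrosine phosphatase) enzyme, cell-free; Compound dosing: 20 µM single dose in 1% DMSO; Technique: fluorescence read at 480 nm ex / 540 nm em; Times: reaction 20 min, ambient temperature; Medium: 50 mM Bis-Tris pH 6.0 with 2.5 mM DTT and 0.005% Tween 20; Also added: OMFP at 25 µM.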
DNMT1 inh: blocks human DNA methyltransferase DNMT1 | DNMT1 molecular beacon, Hinp1I cleavage, fluorescence | inhibition (reported as % activation of signal), % at 10 µM | 0.83% of 360,000 active | AID 588458; in the data active = inhibition above about 50%
Casp6 inh: inhibitors of human caspase-6 | purified caspase-6, Z-VEID-R110 cleavage fluorescence | inhibition, % at 12.5 µM | 0.53% of 350,000 active;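 active = mean inhibition across replicates at least about 35%, with every replicate also reaching that limit, limit read from the data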;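 also: 0% = median of neutral control wells and 100% = no fluorescence left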
Scp1 confirm: Scp-1 (human) inhibition, single-dose confirmed | 61% of 2,500 active | recombinant SCP-1 catalytic domain, phosphate release, malachite green absorbance | shares compounds with Scp-1 inhibitor | inhibition, % at 20 µM | AID 540281;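 also: plate controls were DMSO with enzyme for no effect and buffer wells lacking enzyme for full effect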
Scp-1 MG ctr: interferes with malachite green readout, flagging false Scp-1 hits. shares compounds with Scp-1 inhibitor. Colorimetric interference counterscreen, malachite green absorbance 630 nm. apparent inhibition (interference), % at 20 µM. 2,500 tested, under 10 active. AID 540313;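 also: compounds added after enzyme reaction finished so only phosphate colour detection is probed; plate controls were DMSO wells with completed Scp-1 reaction for no effect and substrate wells lacking enzyme for full effect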
Scp-1 Tm shift: validation of human Scp-1 inhibitors by thermal shift binding; Recombinant SCP1, Sypro Orange thermal shift Tm; shares compounds with Scp-1 inhibitor; 25% of 1,500 active; AID 540329; thermal shift relative to vanadate control, % at 40 µM;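 active = substances whose mean melting-temperature shift, as a percentage of the reference inhibitor's shift, reaches about 5.3%, limit read from the data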;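 also: 0% = Tm of DMSO wells and 100% = Tm with sodium orthovanadate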
Beacon interf DR: shows spectral interference in the DNMT1 beacon assay; AID 602382; shares compounds with DNMT1 inh; molecular beacon fluorescence, spectral interference counter-screen; IC50, µM; 200 tested, under 10 active; call rule not given here
DNMT1 confirm: DNMT1 inhibition confirmation, single concentration; 8% of 2,300 active; shares compounds with DNMT1 inh; inhibition, % at 10 µM; DNMT1 molecular beacon HinP1I cleavage, fluorescence;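 active = average inhibition of at least 30% in the single-concentration confirmation test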
Beacon interf: beacon fluorescence artifact counter-screen; shares compounds with DNMT1 inh; DNMT1 molecular beacon spectral interference counterscreen, fluorescence 485/520; activation (fluorescence interference), % at 10 µM; 1% of 2,300 active; AID 602387;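 active = activation of at least 30% at 10 µM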;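 also: DNMT1 catalytic domain with a HinP1I cleavage step and a FAM/dabcyl DNA beacon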
* hit, by the source's call; x = not tested or not shown.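 The calls were made as follows, unless noted: active = inhibition of at least 30% at 20 µM; inactive = the rest.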

SMILES | SUMO1-SIM PPI | LMPTP inh | Scp-1 inhibitor | STEP inh | DNMT1 inh | Casp6 inh | Scp1 confirm | Scp-1 MG ctr | Scp-1 Tm shift | DNMT1 confirm | Beacon interf | others
Cc1cc(C(=O)c2ccccc2)cc(C)c1O | -9 | -2 | -5 | -1 | 7 | 2 | x | x | x | x | x
C[C@H](O)C#Cc1ccc([C@@H]2[C@H]3CN(C(=O)c4ccc(F)cc4)CCCCN3[C@H]2CO)cc1 | x | x | x | x | x | -2 | x | x | x | x | x
Cc1ccc(S(=O)(=O)c2cc3c(=O)n4ccccc4nc3n(Cc3ccco3)c2=N)cc1 | 4 | 25 | 66* | 5 | 69* | x | 14 | 5 | x | 1 | -2
NS(=O)(=O)c1ccc(NC(=O)/C=C/c2ccco2)cc1 | 0 | 4 | 68* | 5 | 62* | 54* | 64* | -5 | 5 | 7 | 0
Cc1cccc2sc(NC(=O)C3CCN(S(=O)(=O)c4cc([N+](=O)[O-])ccc4Cl)CC3)nc12 | 4 | 5 | 80* | 12 | 57* | 26 | 54* | -19 | 12* | 1 | -1
CCc1nc(SCC(=O)NCCc2ccccc2)n[nH]1 | 0 | -1 | 2 | 5 | 5 | x | x | x | x | x | x
CC(Sc1nnc(N)s1)C(=O)c1c(N)n(C)c(=O)n(C)c1=O (stereo not given) | 11 | -1 | -11 | -1 | 0 | 5 | x | x | x | x | x
Cc1ccc2nc(NC(=O)c3ccc(-c4nc5ccccc5s4)s3)sc2c1 | 44* | 44 | 98* | 37 | 78* | 4 | 83* | -9 | 5 | 1 | -7
Cc1oc(-c2ccc(F)cc2)cc1-c1nn2c(-c3ccoc3C)nnc2s1 | 41* | 19 | 75* | 5 | 106* | x | 41* | -21 | 1 | 7 | -2
O=C(CCS(=O)(=O)c1ccc(Br)cc1)Nc1cc(F)ccc1F | 9 | -1 | 73* | 7 | 62* | 59* | 58* | -14 | -2 | 3 | 4
O=C(O)c1cccc(NS(=O)(=O)c2ccc3nnn(O)c3c2)c1 | -2 | -1 | -2 | -3 | -1 | x | x | x | x | x | x
CCC(=O)Nc1ccc2c(c1)OC[C@@H](C)N(Cc1cccc(F)c1)C[C@@H](C)[C@@H](OC)CN(C)C2=O | 5 | -2 | x | x | x | 0 | x | x | x | x | x
Cc1ccc2nc(/C(C#N)=C/c3ccc(-c4cccc([N+](=O)[O-])c4)o3)[nH]c2c1 | -5 | 44 | 90* | 94* | 83* | -2 | 73* | -1 | 11* | -1 | -4
Cc1ccc(CNC(=O)c2ccc(-n3cccc3)cc2)cc1 | 4 | 12 | 55* | 4 | 95* | 6 | 64* | -7 | -2 | 13 | 5
O=C(CSc1nccc(=O)[nH]1)N1N=C2/C(=C/c3ccco3)CCCC2C1c1ccco1 (stereo not given) | 12 | 6 | 60* | 1 | 76* | 21 | 65* | -13 | -7 | 10 | 3
COc1cc(/C=C(/C#N)c2ccccc2)ccc1Oc1ccc([N+](=O)[O-])cn1 | -3 | 2 | -2 | -2 | 2 | x | x | x | x | x | x
Cc1ccc(C(=O)NCCCNC(=O)COc2ccccc2Cl)cn1 | -5 | -1 | 58* | -1 | -1 | 20 | -5 | -9 | x | x | x
O=[N+]([O-])c1ccc(/C=N/Nc2nc(-c3ccccc3)c3cc(Br)ccc3n2)o1 | -13 | 60* | 101* | 16 | 51* | x | 76* | -5 | 5 | 6 | 1
CCc1nnc(NC(=O)c2cc(-c3ccco3)nc3ccccc23)s1 | 51* | 45 | 65* | 10 | 92* | x | 45* | -15 | 8.5* | 23 | -1
COc1ccccc1/C=c1\sc2nc(-c3ccco3)nn2c1=O | 26 | 13 | 69* | 4 | 106* | x | 72* | -9 | 7.8* | 4 | 2
Cc1ccc(N2NC(=O)/C(=C/c3ccc(-c4ccc(Cl)c(C(=O)O)c4)o3)C2=O)cc1 | 18 | 6 | 43 | 11 | 29 | 22 | x | x | x | x | x
CCOc1cccc(=O)c2c(C)n(-c3ccc(C(=O)O)cc3)c(C)c12 | 41* | 3 | 60* | 31 | 94* | 33 | 55* | -4 | 15* | 2 | 0
Cc1ccc2cc(CN(Cc3ccc4c(c3)OCO4)Cc3nnnn3Cc3ccco3)c(=O)[nH]c2c1 | 2 | 2 | -10 | 1 | -3 | 5 | x | x | x | x | x
C=CCn1cc(/C=C/c2cc[n+](C)cc2)c2ccccc21 | -89 | -3 | 16 | -14 | 16 | -18 | x | x | x | x | x
CC(=O)c1ccc(OCc2cn(CC(=O)c3ccc(O)cc3)nn2)cc1 | 6 | 0 | -8 | 2 | 37 | 3 | x | x | x | x | x
SMILES | SUMO1-SIM PPI | LMPTP inh | Scp-1 inhibitor | STEP inh | DNMT1 inh | Casp6 inh | Scp1 confirm | Scp-1 MG ctr | Scp-1 Tm shift | DNMT1 confirm | Beacon interf | others
COc1ccc(C(CC(=O)N2CCCCC2)c2c(OC)cc(OC)c3c(-c4ccccc4)cc(=O)oc23)cc1 (stereo not given) | 4 | 15 | 79* | 3 | 102* | x | 65* | -12 | -13 | 3 | -2
Nc1cccc(N2C(=O)c3cccc4c(N)ccc(c34)C2=O)c1 | -68 | -2 | -8 | -32 | 40 | -1 | x | x | x | x | x
Cc1ccccc1NC(=O)Cn1c(O)c(N=NC(=O)c2ccccc2O)c2ccccc21 | -2 | 46 | 94* | 48* | 91* | x | 77* | -13 | -3 | 15 | -6
O=C(N=Nc1c(O)[nH]c2ccc([N+](=O)[O-])cc12)c1cc(-c2ccccc2Cl)nc2ccccc12 | 21 | 80* | 95* | 85* | 95* | 1 | 77* | -8 | 8.8* | -2 | -20
Cc1ccc(N=C2NC(=O)/C(=C\c3ccco3)S2)cc1 | -7 | 2 | 7 | -5 | 45 | x | x | x | x | x | x
Cc1cc(C)c(S(=O)(=O)/N=C2\C=C(NS(=O)(=O)c3ccccc3)C(=O)c3ccccc32)c(C)c1 | -4 | 2 | -10 | 2 | -28 | 19 | x | x | x | x | x
O=C(O)C1CC(c2ccc(F)cc2)=NO1 (stereo not given) | 5 | -2 | 52* | 0 | 86* | x | 34* | -17 | -5 | 13 | 4
O=C(NC1=NCCS1)C1CCN(S(=O)(=O)c2cc([N+](=O)[O-])ccc2Cl)CC1 | -21 | 18 | 91* | 2 | 76* | 1 | 77* | -5 | 11* | 2 | -2
O=C(N/N=C/c1ccc([N+](=O)[O-])s1)c1ccncc1 | -28 | -1 | -7 | 3 | -9 | x | x | x | x | x | x
